KCNK3 inh = human KCNK3 channel inhibition, primary screen. O14649. CHO-KCNK3 thallium flux, FluxOR fluorescence; stronger effect = lower value. B-score at 10 µM. 0.84% of 340,000 active. AID 602410;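 active means B-score under library mean minus 4 SD, starting fluorescence ratio at most library mean plus 5 SD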;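 further: more negative B-score means stronger inhibition of thallium flux through KCNK3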
Target sequence (O14649 whole entry, looked up): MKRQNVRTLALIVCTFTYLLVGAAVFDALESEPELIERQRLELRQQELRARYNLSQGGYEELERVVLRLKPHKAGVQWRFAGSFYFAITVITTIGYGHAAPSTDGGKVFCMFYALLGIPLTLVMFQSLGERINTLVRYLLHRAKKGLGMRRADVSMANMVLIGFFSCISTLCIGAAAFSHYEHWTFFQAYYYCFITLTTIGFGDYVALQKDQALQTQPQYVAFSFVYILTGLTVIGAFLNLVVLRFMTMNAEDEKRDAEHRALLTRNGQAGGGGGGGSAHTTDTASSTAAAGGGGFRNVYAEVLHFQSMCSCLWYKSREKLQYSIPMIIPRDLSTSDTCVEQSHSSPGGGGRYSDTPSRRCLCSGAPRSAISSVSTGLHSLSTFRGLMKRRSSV
Kir21 block = blocks the mouse Kir2.1 inward-rectifier potassium channel; HEK293-Kir2.1, FluxOR thallium flux fluorescence; stronger effect = lower value; 0.85% of 310,000 active; AID 1672; P35561; B-score at 10 µM;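 active means fluorescence ratio B-score at or below minus 3 SD of library scores, with starting-brightness B-score within 2 SD, cut at about -4.2 in these data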;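 further: channel flux triggered by added potassium and thallium sulfate stimulus; B-score of peak minus minimum fluorescence over baseline after thallium stimulus; more negative B-score means stronger Kir2.1 block with less thallium influx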
hERG rescue = compounds protecting human hERG from proarrhythmic drug block; 0.51% of 310,000 active; activation (rescue from dofetilide block), less the hit threshold, % at 10 µM; AID 1511; CHO-hERG, FluxOR thallium flux, dofetilide IC70 present;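 active means activation above the mean of controls blocked by dofetilide plus 5 SD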;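 further: thallium influx through hERG after potassium depolarization seen as dye fluorescence rise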
KCNQ1 inh = blocks the human KCNQ1 potassium channel; 1.3% of 310,000 active; AID 2642; P51787; B-score at 10 µM; CHO-K1 KCNQ1, FluxOR thallium flux fluorescence; stronger effect = higher value;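 active means compounds whose thallium flux B-score, printed positive for inhibition, exceeds three library SD while starting fluorescence stays within three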;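 further: channel opened by potassium depolarization with thallium stimulus after 20 min compound exposure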
KCNK9 inh = inhibitors of human KCNK9 two-pore domain potassium channel; 1.2% of 310,000 active; Q9NPC2; B-score at 10 µM; HEK293 KCNK9, FluxOR thallium flux fluorescence; stronger effect = lower value;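 active means ratio B-score over 3 SD below the library mean, with starting fluorescence within 5 SD of its mean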;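 further: negative B-score means less thallium flux so channel inhibition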
KCNQ1 act = potentiates or activates the human KCNQ1 potassium channel | P51787 | CHO-K1 KCNQ1, thallium flux FluxOR fluorescence; stronger effect = higher value | B-score at 10 µM | 0.35% of 310,000 active | AID 2648;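 active means fluorescence ratio B-score, a plate-corrected score, at least three library SD, with initial intensity B-score within 5 SD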
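assay system = CHO-K1 cells stably expressing KCNQ1 | medium = assay buffer, equal DMSO in all wells | timing = 37 °C overnight plating, 90-min dark dye load, 20-min compound pretreatment | measured by = kinetic FluxOR thallium fluorescence, 10-s 1-Hz baseline, 110-s post-stimulus read | measure = fluorescence change relative to baseline, converted to B score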
KCNK9 block conf = human KCNK9 inhibitor confirmation. HEK293 KCNK9 cells, FluxOR thallium flux fluorescence. shares compounds with KCNK9 inh. AID 492992. inhibition, % at 10 µM. 43% of 4,900 active;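 active means thallium signal inhibited by more than 5 SD of the compound-free buffer control wells, on both duplicate plates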;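 further: 0% = assay buffer control wells without compound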
Kir2-1 spec = selectivity of KCNK9 modulators against mouse Kir2.1. 4% of 4,900 active. Kir2.1 cells, FluxOR thallium flux fluorescence. inhibition, % at 10 µM. shares compounds with KCNK9 inh. AID 492993;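 active means thallium signal drop more than 5 SD beyond the mean of the no-compound control wells, seen in both duplicate plates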;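 further: signal is fluorescence rise after thallium addition divided by baseline fluorescence; plate controls were assay buffer only for no effect and full block by chlorpromazine control for full effect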
HEK293 Tl ctr = non-induced cell nonspecific activity of KCNK9 modulators | 40% of 4,900 active | AID 492997 | shares compounds with KCNK9 inh | non-induced KCNK9-HEK293, FluxOR thallium flux | inhibition, % at 10 µM;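 active means thallium signal drop beyond 5 SD of the untreated control mean, on both duplicate plates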;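 further: plate controls were buffer only IC0 wells for no effect and SID17386958 at its maximal inhibitory level for full effect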
* marks the source's active call; other numbers are inactive results; i = inactive; x = not tested or not shown. Only some compounds are listed: those with a hit (about 3.7% of all), similar ones and a draw of the others.

SMILES | KCNK3 inh | Kir21 block | hERG rescue | KCNQ1 inh | KCNK9 inh | KCNQ1 act | KCNK9 block conf | Kir2-1 spec | HEK293 Tl ctr
Cn1c(N2CCN(C(=O)Nc3ccc(F)cc3)CC2)nc2ccccc21 | i | 0.73 | -1 | i | i | i | x | x | x
O=C(/C=C/c1ccccc1)NCCSc1ccc(Cl)cc1 | i | 0.12 | -6 | i | i | i | i | i | i
CC1CC2CCCC(O)=C2C(=O)O1 (stereo not drawn) | i | x | x | x | x | x | x | x | x
CC(C)(C)n1nnnc1C(c1cccs1)N(Cc1ccc(Cl)cc1)CC1CCCO1 (stereo not drawn) | i | -0.02 | -9 | i | -16* | i | 62%* | i | 42%*
CCOc1ccc(NC(=O)CSc2nc3ccccc3nc2N2CCCC2)cc1 | i | -1.2 | -9 | i | i | i | x | x | x
O=C(CCNS(=O)(=O)c1ccc(OC(F)(F)F)cc1)Nc1cccc(S(=O)(=O)N2CCCC2)c1 | i | x | x | x | x | x | x | x | x
Nc1[nH]n2c(=O)c3c(nc2c1N=Nc1ccccc1)CCCC3 | i | 0.06 | -7 | i | i | i | x | x | x
Cc1ccc(C(=O)OCC(=O)N2CC(C)CC(C)C2)cc1S(=O)(=O)N1CCOCC1 (stereo not drawn) | i | 0.17 | -9 | i | i | i | x | x | x
CN(C)c1ccc2c3c(cccc13)C(=O)N(c1ccccc1)C2=O | x | 1.4 | -12 | i | i | i | x | x | x
N#Cc1nc(COc2ccccc2)oc1N1CCCCCC1 | i | 0.06 | -15 | i | i | i | x | x | x
O=c1/c(=C\c2cccc(O)c2)sc2nc(-c3ccccc3)c(-c3ccccc3)n12 | i | -0.97 | -6 | i | -10* | i | 43%* | i | 28%*
Nc1ccc(S(=O)(=O)NC2(C(F)(F)F)NC(=O)N(c3ccccc3F)C2=O)cc1 (stereo not drawn) | i | -1.7 | -5 | i | i | i | x | x | x
CC(C(=O)NC(=O)NC1CCCCC1)N1CCN(C(c2ccccc2)c2ccccc2)CC1 (stereo not drawn) | i | 0 | -14 | i | i | i | i | i | i
Cc1ccc(CN2CCSc3ccc(C(=O)NC4CCN(Cc5ccccc5)CC4)cc32)cc1 | i | -0.49 | -22 | 7* | i | i | i | i | i
CC(C)N(Cc1nc(-c2ccc(Cl)cc2)no1)C(=O)C12CC3CC(CC(C3)C1)C2 | i | 0.08 | -10 | i | i | i | i | i | i
O=C(/C=C/c1cccs1)c1cc(Br)ccc1OC(=O)N1CCOCC1 | i | 0.64 | -3 | i | -9.8* | i | 30%* | i | 23%*
CC1(C)CC(=O)C2=C(C1)NC1=C(C(=O)c3ccccc31)C2c1ccccc1 (stereo not drawn) | i | 0.38 | -6 | i | i | i | x | x | x
C=CCn1c(O)c(N=NC(=O)OCC)c2ccccc21 | i | -0.01 | -7 | i | i | i | x | x | x
Cc1c(N2C(=O)/C(=C/c3ccccc3)SC2=S)c(=O)n(-c2ccccc2)n1C | i | 0.13 | -8 | i | i | i | i | i | i
CCOc1ccc(/C=N/O)cc1 | i | -1.7 | -6 | i | i | i | x | x | x
COc1ccc(CN(C(=O)CSc2nnc(-c3ccc(F)cc3)o2)c2ccc(F)cc2)cc1 | i | -0.04 | -12 | i | i | i | x | x | x
COCCn1c(N)c(N(Cc2ccccc2)C(=O)c2ccc(N3CCCC3=O)cc2)c(=O)[nH]c1=O | i | x | x | x | x | x | x | x | x
Cc1cccc(N2CCN(S(=O)(=O)c3c(C(=O)N4CCCCC4)c(C)n(C)c3C)CC2)c1C | i | -0.12 | -23 | i | i | i | x | x | x
c1cnc2ccc(C(c3nnnn3C3CCCC3)N3CCN(c4nc5ccccc5s4)CC3)cc2c1 (stereo not drawn) | -9.1* | 0.33 | -8 | i | -9.2* | i | i | i | 40%*
CCOC(=O)c1c(CCl)nc2ccccc2c1-c1ccccc1 | i | -1.8 | -11 | i | i | i | x | x | x
SMILES | KCNK3 inh | Kir21 block | hERG rescue | KCNQ1 inh | KCNK9 inh | KCNQ1 act | KCNK9 block conf | Kir2-1 spec | HEK293 Tl ctr
O=C(Nc1nc(-c2cc(Cl)sc2Cl)cs1)c1cccs1 | -12* | 0.94 | -13 | i | -8.9* | i | 50%* | i | i
O=C1NC(=S)S/C1=C\c1cc2ccccc2nc1N1CCCCC1 | i | 0.54 | -6 | i | i | i | x | x | x
Cc1ccc(/C=C/C(=O)Nc2ccc(Oc3ccccc3)cc2)o1 | i | -0.96 | -11 | i | i | i | i | i | i
COC(=O)c1c(NC(=O)Cc2ccccc2)sc2c1C(C(=O)OC)CC2 (stereo not drawn) | i | -1.5 | -22 | i | i | i | i | i | i
COC(=O)C(Oc1ccc2c(-c3ccc(OC)cc3)cc(=O)oc2c1)c1ccccc1 (stereo not drawn) | i | -1.2 | -7 | i | -9.3* | i | 54%* | i | 36%*
Cc1cc(C)c(S(=O)(=O)c2ccccc2C)c(OCC(C)(C)C)n1 | i | -1.6 | -8 | i | -10* | i | 44%* | i | 53%*
O=C(Nc1ccccc1)Nc1sccc1-c1nc2ccccc2s1 | i | -0.16 | -10 | i | i | i | x | x | x
COc1ccc(NC(=O)O/N=C2/CCCc3ccc(OC)cc32)cc1 | i | -1.2 | -11 | i | -12* | i | 66%* | 34%* | 26%*
CCN(CC)S(=O)(=O)c1ccc2c(c1)N(CC(=O)NCCN1CCOCC1)C(=O)CO2 | i | 0.16 | -8 | i | i | i | x | x | x
Cc1c(C(=O)N2CCC3(CC2)CC(=O)c2ccccc2O3)cccc1[N+](=O)[O-] | i | -0.34 | -11 | i | i | i | x | x | x
CN1CCN(c2nc(-c3cccnc3)nc3ccccc23)CC1 | i | 1.5 | -14 | i | i | i | x | x | x
CN(C)C(CNC(=O)C1CCN(S(=O)(=O)c2cccc(Cl)c2Cl)CC1)c1ccccc1 (stereo not drawn) | i | -1.2 | -3 | i | i | i | x | x | x
